Series [1] can be described thus: Cytotoxicity against human TE1 cells assessed as growth inhibition after 72 hrs by CCK8 assay. Format: functional, cell-based, TE-1. Particulars: Homo sapiens, TE-1, 72 h; read-out: IC50. The essentials:
(§1)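 Exponentially growing cells were trypsinized and seeded at 2 × 10^4 cells/mL (100 µL/well). After 24 h, medium was replaced with compound at 0.5–256 µM (twofold steps). Plates were incubated 72 h at 37 °C, 5% CO2, then with CCK-8 for 4 h. A450 was read. Three independent runs; IC50 given as mean and SD.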
A general note: Tetrazolium dyes change colour on reduction, which living cells bring about.

The nature of series [2]: Cytotoxicity against human MCF7 cells assessed as growth inhibition after 72 hrs by CCK8 assay. Particulars: Homo sapiens, MCF7, 72 h; read-out: IC50. In kind it is functional, cell-based. The method, boiled down: as §1
A short description of series [3]: Cytotoxicity against human SW780 cells assessed as growth inhibition after 72 hrs by CCK8 assay. In kind it is functional, cell-based. Particulars: Homo sapiens, SW780, 72 h; read-out: IC50. The method, boiled down: as §1
The nature of series [4]: Cytotoxicity against human MGC803 cells assessed as growth inhibition after 72 hrs by CCK8 assay. Format: functional, cell-based, MGC-803. The conditions noted are these: Homo sapiens, MGC-803, 72 h; read-out: IC50. The essentials:
as §1

Series [5] in a line: Cytotoxicity against human HL-7702 cells assessed as growth inhibition after 72 hrs by CCK8 assay. In kind it is toxicity, cell-based, L02. The conditions noted are these: human, HL-7702 cells. The essentials: as §1
A short description of series [6]: Cytotoxicity against human GES-1 cells assessed as growth inhibition after 72 hrs by CCK8 assay. Format: toxicity, cell-based, GES1. The conditions noted are these: human, GES-1 cells. The essentials: as §1

One may read the IC50 as the concentration that inhibits the measured activity by half. Regarding `O=C1C(=O)N(Cc2cn(CC(=O)N3CCOCC3)nn2)c2c(Cl)ccc(Cl)c21`, the IC50 came out at 119 µM in series [1], 146 µM in series [2], 113 µM in series [3] and 51.7 µM in series [4]. In addition, the IC50 at 72 h in series [5] and in series [6] was > 128 µM throughout.
Turning to `CC(C)(C)OC(=O)N1CCN(C(=O)Cn2cc(CN3C(=O)C(=O)c4c(Cl)ccc(Cl)c43)nn2)CC1`, the IC50 was 39.2 µM in series [1], 46.9 µM in series [2], > 128 µM in series [3] and 22 µM in series [4]. In addition, the half-maximal inhibitory concentration (IC50) at 72 h in series [5] stood at 42 µM; in series [6], 84.2 µM.
Regarding `O=c1[nH]cc(F)c(=O)[nH]1` [FLUOROURACIL], the IC50 in series [1] is 17.3 µM; in series [2], 13.2 µM; in series [3], 6.99 µM; in series [4] it was 10.6 µM. The IC50 at 72 h was determined as 12.8 µM in series [5] and 13.8 µM in series [6].
For `O=C1C(=O)N(Cc2cn(CC(=O)N3CCCCC3)nn2)c2c(Cl)ccc(Cl)c21`, the half-inhibitory concentration (IC50) in series [1] was 40.6 µM; in series [2] it was 34.6 µM; in series [3], 29.7 µM; in series [4], 18.7 µM. Also, the half-maximal inhibitory concentration (IC50) at 72 h in series [5] was 39.3 µM; in series [6], 50.7 µM.
